TCR-CD3 inh: inhibitors of human TCR-CD3 interaction, primary screen, biochemical, fluorescence, TAMRA-labeled TCR probe; inhibition, % at 9.4 µM; hit rate 0.37% among 360,000; AID 651800, 2012; T-cell receptor (TCR); in the data active = inhibition above about 19%;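 also: recombinant mutant TCR 2C K166C tagged with TAMRA read by polarization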
SIAE primary: human SIAE inhibitors, primary screen, biochemical, fluorescence polarization, FP-Rh probe, 1536-well HTS; SIAE FP-Rh probe binding; Sialate O-acetylesterase (Homo sapiens), Q9HAT2; inhibition, % at 9.66 µM; hit rate 0.69% among 370,000;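 active = inhibition above a cutoff: mean of compounds within the control limits plus 3 SD of those, cut at about 17% in these data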
HTRA1 inhibitor: HTRA1 serine protease inhibitors, primary screen, biochemical, fluorescence polarization, HTS; Q92743; recombinant HTRA1, FP-rhodamine activity-based probe; inhibition, % at 5.96 µM; hit rate 0.5% among 340,000; in the data active = inhibition above about 36%
ABHD4 inh: ABHD4 inhibitors, primary screen, biochemical, fluorescence polarization, mouse | hit rate 0.54% among 370,000 | AID 720543, 2013 | purified mABHD4, FP-Rh probe fluorescence polarization | (Lyso)-N-acylphosphatidylethanolamine lipase (Mus musculus), Q8VD66 | inhibition, % at 8.92 µM;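 active = inhibition exceeding the mean over every tested compound plus 3 SD, cut at about 30% in these data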
Target sequence (Q8VD66 whole entry, looked up): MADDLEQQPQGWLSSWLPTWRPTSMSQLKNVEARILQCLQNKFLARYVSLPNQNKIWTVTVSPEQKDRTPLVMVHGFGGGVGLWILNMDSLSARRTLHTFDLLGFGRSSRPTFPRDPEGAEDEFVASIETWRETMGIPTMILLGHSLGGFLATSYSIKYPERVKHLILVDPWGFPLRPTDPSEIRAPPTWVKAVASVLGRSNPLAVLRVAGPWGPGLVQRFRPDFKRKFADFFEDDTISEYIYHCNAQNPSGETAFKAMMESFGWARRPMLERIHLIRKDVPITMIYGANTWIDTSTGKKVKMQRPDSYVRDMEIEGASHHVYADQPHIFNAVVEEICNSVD
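Assay system: mABHD4 protein; medium: HEPES pH 7.0, NaCl, Pluronic buffer; dosing: 8.92 µM, single dose; schedule: 45 min + 60 min at 25 °C; signal: FP readout, ex 525 nm / em 598 nm; read-out: normalized percent inhibition of probe labeling; repeats: single replicate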
rCAG RNA binder: binders of r(CAG) RNA repeats, primary screen, biochemical, fluorescence; AID 651821, 2012; hit rate 1.3% among 370,000; r(CAG) RNA repeat, TO-PRO-1 dye displacement fluorescence; inhibition, % at 3 µM;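 active = inhibition above the plate cutoff, the mean of all test compounds on that plate plus 3 SD, cut at about 35% in these data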;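 also: higher means more dye released from RNA so lower well fluorescence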
rCAG binder conf: small molecules binding CAG repeat RNA – biochemical, fluorescence, confirmation | shares compounds with rCAG RNA binder | r(CAG) RNA repeat, TO-PRO-1 dye displacement fluorescence | inhibition, % at 3 µM | hit rate 70% among 4,300;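 active = inhibition above a per-plate cutoff, the mean inhibition of sample wells plus 3 SD, cut at about 35% in these data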;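 also: loss of TO-PRO-1 fluorescence as compound displaces dye from 1x1 AA loop RNA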
DNA CAG counter: displacement of TO-PRO-1 from CAG DNA duplex, counter-screen for rCAG RNA repeat binder project, biochemical, fluorescence, TO-PRO-1 dye, d(CAG) DNA oligo; shares compounds with rCAG RNA binder; d(CAG) DNA oligo TO-PRO-1 dye displacement; inhibition, % at 3 µM; hit rate 94% among 4,300;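 active = inhibition above its plate's cutoff, the mean test-well inhibition plus 3 SD, cut at about 4.8% in these data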;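 also: hits displace the dye from DNA and so lower well fluorescence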
Numbers stand for hits; - = inactive; . = no result shown; ! = not confirmed by another sample. Hits are enriched below; roughly 2.5% of the tested compounds scored in any of these assays.

SMILES | TCR-CD3 inh | SIAE primary | HTRA1 inhibitor | ABHD4 inh | rCAG RNA binder | rCAG binder conf | DNA CAG counter
Cc1ccccc1C(=O)Nc1ccc(S(=O)(=O)N2CC(C)OC(C)C2)cc1 (stereo unspecified) | - | - | - | - | - | . | .
CCNC(=O)C1(C)CCCN(C(=O)c2ccc(OC)c(F)c2)C1 (stereo unspecified) | - | - | . | - | - | . | .
O=C(O)COc1ccc(/C=C/C(=O)c2ccc(C3CCCCC3)cc2)cc1 | - | - | - | - | 48.2 | 67.9 | 28.9
COC(=O)c1ccc(CSc2nc3c(cnn3-c3ccccc3)c(=O)[nH]2)o1 | - | - | - | - | 38 | 36 | 8.0
Fc1ccc(-c2nc3c(Cl)cc(C(F)(F)F)cn3c2Cc2cccc(Cl)c2)cc1 | - | - | . | - | 38 | - | 4.6
CCCNC(=O)N[C@@H](CCSC)C(=O)OC | - | - | - | - | - | . | .
O=C(c1ccc2c(c1)OCCO2)C1CCN(S(=O)(=O)c2ccccc2F)CC1 | - | - | - | - | - | . | .
Cc1ccc(Nc2nc3c([nH]2)c(=O)n(C)c(=O)n3C)cc1 | - | - | - | - | 50.6 | - | 14.0
O=C(CSc1nc2ccccc2c(=O)n1-c1ccccc1F)NC1CC1 | - | - | - | - | - | . | .
COc1ccc(/C=C/C(=O)c2ccc(Cl)cc2)c(OC)c1 | - | - | - | - | - | . | .
COc1ccc(C=Nn2c(-c3ccccc3F)n[nH]c2=S)cc1OCc1ccccc1 | . | - | . | - | 49.6 | 41.6 | 10.1
Cc1cccc(C(=O)Nc2ccc(NC(=O)c3ccccc3)cc2)c1 | - | - | - | - | - | . | .
N#CCc1nc2ccc(S(=O)(=O)N3CCOCC3)cc2s1 | - | - | - | - | 43.5 | - | 15.0
O=[N+]([O-])c1ccc(Nc2nc(N/N=C/c3cccc(F)c3)nc(N3CCCC3)n2)cc1 | - | - | - | - | - | . | .
Cc1nn(-c2ccccc2)c(Cl)c1/C=N/NC(=O)c1ccccc1NS(=O)(=O)c1cccs1 | - | - | - | - | 76 | 80 | 45
COc1ccc(OC)c(C2C(C(=O)c3cc4ccccc4o3)=C(O)C(=O)N2c2cc(C)on2)c1 (stereo unspecified) | - | - | - | - | 38.2 | 42.3 | 12.3
CCOc1ccc(/C=C(\C(=O)O)c2ccc(S(=O)(=O)N3CCCCC3)s2)cc1OC | - | - | - | - | 38.1 | 35.2 | 10.2
CCOc1ccccc1N(CC(=O)NCCc1ccc(OC)c(OC)c1)S(=O)(=O)c1ccccc1 | - | - | - | - | 43 | - | -
C/C(=N\N=C(/N)SC1CC(=O)N(c2ccc(Cl)cc2)C1=O)c1cccs1 (stereo unspecified) | - | - | - | - | 42.7 | 63.4 | 24.5
Cc1c(C(=O)O)cccc1-c1ccc(/C=N/n2cnnc2)o1 | - | - | - | - | - | . | .
CCOc1ccc(Cl)cc1S(=O)(=O)n1cnc2ccccc21 | - | - | - | - | - | . | .
Cc1ccc(C)c(NC(=S)N(Cc2ccc(Cl)cc2)Cc2ccc(C(=O)O)cc2)c1 | - | - | - | - | 45 | 49 | 14
O=C1Nc2c(Cl)cc(Cl)cc2C12Nc1ccccc1S2 (stereo unspecified) | - | - | . | - | 41.3 | - | 8.0
CCOC(=O)c1c(N)sc(C(=O)Nc2ccc3c(c2)OCO3)c1C | - | - | - | - | - | . | .
O=C(N/N=C\c1ccc(Cl)s1)c1ccc(Cn2cccn2)o1 | - | - | - | - | - | . | .
COc1cccc2c1Oc1ncccc1N(C(=O)CCC(=O)NCc1ccc(F)cc1)C2 | - | - | - | - | - | . | .
Cc1cc(C)c2nc(N3C(=O)C(O)=C(C(=O)c4ccco4)C3c3ccco3)sc2c1 (stereo unspecified) | - | - | - | - | 81.1 | 82.2 | 49.2
